From ChEMBL document CHEMBL1131177, “A novel class of orally active non-peptide bradykinin B2 receptor antagonists. 4. Discovery of novel frameworks mimicking the active conformation” (J Med Chem, 1998)

Legend:
Cavia porcellus = assay: Antagonistic activity in inhibiting BK-induced bronchoconstriction in guinea pigs by oral administration at 1 mg/kg dose.; format: functional
Outline: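 Male Hartley guinea pigs (470-750 g), fasted overnight, anesthetized with pentobarbital 30 mg/kg ip, ventilated 10 mL/kg at 60 breaths/min; alcuronium 0.5 mg/kg iv, propranolol 10 mg/kg sc. BK 5 µg/kg iv; peak rise in insufflation pressure (modified Konzett–Rössler). Compound in 0.5% methylcellulose given via esophageal cannula; BK repeated 30 min later. % inhibition vs vehicle group; n = 3-4/dose.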

B2 bradykinin receptor [1] = biological target: T1, B2 bradykinin receptor (Cavia porcellus, UniProt O70526); assay: Inhibition of the specific binding of [3H]BK to Bradykinin receptor B2 in guinea pig ileum membrane preparations; format: cell membranes
T1 sequence (O70526 whole entry): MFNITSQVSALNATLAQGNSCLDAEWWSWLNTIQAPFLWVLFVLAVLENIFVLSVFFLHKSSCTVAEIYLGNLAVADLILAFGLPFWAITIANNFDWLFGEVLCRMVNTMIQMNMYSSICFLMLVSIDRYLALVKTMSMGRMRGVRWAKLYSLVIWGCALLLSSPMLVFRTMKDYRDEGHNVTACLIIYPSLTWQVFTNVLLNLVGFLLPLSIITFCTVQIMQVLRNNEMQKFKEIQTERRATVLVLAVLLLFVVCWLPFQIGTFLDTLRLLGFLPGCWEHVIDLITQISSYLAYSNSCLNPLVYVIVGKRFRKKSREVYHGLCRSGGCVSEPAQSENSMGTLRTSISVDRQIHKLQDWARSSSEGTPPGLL
Outline: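 Male Hartley guinea pig ileum membranes (100000g pellet) at 0.2 mg protein/mL in pH 6.8 TES buffer with phenanthroline, bacitracin, DTT, captopril, BSA. Incubated with 0.06 nM [3H]BK plus varying compound concentrations, 60 min, room temperature. Filtration harvest, scintillation counting. Nonspecific binding defined with 1 µM unlabeled BK. IC50 as mean of at least three determinations.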

B2 bradykinin receptor [2] = biological target: T2, B2 bradykinin receptor (Homo sapiens, UniProt P30411); assay: Inhibition of the specific binding of [3H]BK to human recombinant Bradykinin receptor B2 expressed in CHO cells.; format: cell-based
T2 sequence (P30411 whole entry): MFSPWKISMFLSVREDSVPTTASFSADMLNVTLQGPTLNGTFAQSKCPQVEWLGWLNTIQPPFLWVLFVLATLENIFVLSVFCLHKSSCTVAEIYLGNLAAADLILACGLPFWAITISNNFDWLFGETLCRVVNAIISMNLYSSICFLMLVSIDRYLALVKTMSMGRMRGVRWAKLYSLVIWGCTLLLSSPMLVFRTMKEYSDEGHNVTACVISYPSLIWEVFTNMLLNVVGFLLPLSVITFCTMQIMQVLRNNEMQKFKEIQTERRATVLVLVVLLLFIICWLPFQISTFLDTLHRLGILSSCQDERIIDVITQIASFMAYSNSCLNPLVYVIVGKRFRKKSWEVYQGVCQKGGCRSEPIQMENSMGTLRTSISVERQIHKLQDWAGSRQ
Outline: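 Intact CHO (dhfr-) cells stably expressing human B2, seeded at 3.0 × 10^4 cells/well and cultured 1 day. Incubated with 1.0 nM [3H]BK and compound, 2 h at 4 °C, in HEPES/N-methyl-D-glucamine buffer pH 7.2 with bacitracin, enalaprilat, BSA. Cells solubilized in SDS/NaOH for scintillation counting. Nonspecific binding defined with 1 µM BK. Run three times.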

Row | IC50 (B2 bradykinin receptor [1]) | IC50 (B2 bradykinin receptor [2]) | SMILES | inhibition in vivo at 1 mg/kg (Cavia porcellus)
1 | 0.64 nM | 0.26 nM | CNC(=O)c1ccc(/C=C/C(=O)NCc2cccn2-c2ccc(Cl)c(COc3cccc4ccc(C)nc34)c2Cl)cc1 | 67.9%
2 | 0.55 nM | 3.2 nM | Cc1ccc2cccc(OCc3c(Cl)ccc(N(C)C(=O)CNC(=O)/C=C/c4ccc(N5CCCC5=O)cc4)c3Cl)c2n1 | 85.3%
3 | 17 nM | 150 nM | CNC(=O)c1ccc(/C=C/C(=O)NCC(=O)N(C)c2cccc(COc3cccc4ccc(C)nc34)c2C)cc1 | –
4 | 17 nM | 14 nM | CNC(=O)c1ccc(/C=C/C(=O)NC/C=C\c2ccc(Cl)c(COc3cccc4ccc(C)nc34)c2Cl)cc1 | –
5 | 0.76 nM | 0.51 nM | Cc1ccc2cccc(OCc3c(Cl)ccc(N(C)C(=O)CNC(=O)/C=C/c4ccc(/C=C/c5ccncc5)nc4)c3Cl)c2n1 | 87.3%
6 | – | 2.6 nM | CNC(=O)c1ccc(/C=C/C(=O)NCc2ccccc2-c2ccc(C)c(COc3cccc4ccc(C)nc34)c2C)cc1 | –
7 | 5.1 nM | 110 nM | CNC(=O)c1ccc(/C=C/C(=O)NCC(=O)N(C)c2ccc(Cl)c(COc3cccc4ccc(C)nc34)c2)cc1 | –
8 | 220 nM | 710 nM | CNC(=O)c1ccc(/C=C/C(=O)NCC=Cc2ccc(Cl)c(COc3cccc4ccc(C)nc34)c2Cl)cc1 | –
9 | 17 nM | 210 nM | CNC(=O)c1ccc(/C=C/C(=O)NCC(=O)N(C)c2ccc(OC)c(COc3cccc4ccc(C)nc34)c2OC)cc1 | –
10 | 94 nM | > 10000 nM | CNC(=O)c1ccc(/C=C/C(=O)Nc2cccc(-c3ccc(C)c(COc4cccc5ccc(C)nc45)c3C)c2)cc1 | –
11 | 2.8 nM | 5.8 nM | CNC(=O)c1ccc(/C=C/C(=O)NCc2sccc2-c2ccc(C)c(COc3cccc4ccc(C)nc34)c2C)cc1 | –
12 | 0.58 nM | 0.41 nM | Cc1ccc2cccc(OCc3c(Cl)ccc(-n4cccc4CNC(=O)/C=C/c4ccc(N5CCCC5=O)cc4)c3Cl)c2n1 | 36%
13 | 0.56 nM | 0.37 nM | CC(=O)Nc1ccc(/C=C/C(=O)NCc2cccn2-c2ccc(Cl)c(COc3cccc4ccc(C)nc34)c2Cl)cn1 | 82.1%
14 | 280 nM | 4200 nM | CC(=O)Nc1ccc(/C=C/C(=O)NCC(=O)Nc2ccc(Cl)c(COc3cccc4ccc(C)nc34)c2Cl)cn1 | –
